Values after ≈ are worked out from the molar mass of the structure shown. Active and inactive are the calls of the source. The calls are words filed in the database; no cut-off is given here.
Legend:
[1] = target: T1, Corticotropin-releasing factor receptor 1 (Rattus norvegicus, UniProt P35353); experiment: Displacement of [125I]Tyro-rat/human CRF from CRF1 receptor in rat cortical membrane by gamma counting; assay type: cell membranes
T1 sequence (P35353 whole entry): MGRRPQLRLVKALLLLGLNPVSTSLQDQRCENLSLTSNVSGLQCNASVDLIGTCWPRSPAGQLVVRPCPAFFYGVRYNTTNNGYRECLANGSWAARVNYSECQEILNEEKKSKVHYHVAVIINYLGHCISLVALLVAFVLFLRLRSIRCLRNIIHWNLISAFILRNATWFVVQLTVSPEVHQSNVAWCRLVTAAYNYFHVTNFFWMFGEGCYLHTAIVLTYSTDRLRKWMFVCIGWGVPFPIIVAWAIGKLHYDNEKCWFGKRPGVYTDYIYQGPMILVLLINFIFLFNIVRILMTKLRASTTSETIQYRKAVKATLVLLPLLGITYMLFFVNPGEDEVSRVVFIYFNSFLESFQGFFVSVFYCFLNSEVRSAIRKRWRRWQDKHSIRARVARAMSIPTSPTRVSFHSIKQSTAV
How it was run: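 Binding to CRF receptors in rat cortical homogenate.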

[2] = Lipophilicity log P of the compound; assay type: physicochemical; settings: octanol/water
[3] = Aqueous solubility at pH 7; assay type: physicochemical; settings: aqueous medium
[4] = Aqueous solubility at pH 7.4; assay type: physicochemical; settings: aqueous medium
How it was run: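 Solubility measured in water at pH 7.4.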

[5] = Solubility in dilute HCl at pH 2.3; assay type: physicochemical
[6] = test system: Rattus norvegicus; experiment: Anxiolytic activity in rat assessed as increase in time spent on open arm at 18 mg/kg, po by elevated plus-maze test; assay type: functional, organism-based; set-up: dose 18 mg/kg
How it was run: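 Rat elevated plus maze: percent of test time spent in the open arms. Oral dosing in 0.25% Methocel 60 min before testing; n = 12 per dose, mean ± SEM. Analysed by ANOVA followed by Fisher's LSD comparisons against vehicle.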

[7] = test system: Rattus norvegicus; experiment: Anxiolytic activity in rat assessed as decrease in latency to exit dark chamber at 10 mg/kg, po by defensive withdrawal test relative to untreated control; assay type: functional; set-up: scale not given: the % may be the effect or the level left
How it was run: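 Rat defensive withdrawal: latency to leave the dark chamber and explore the open field, maximum 900 s. Dosed orally in 0.25% Methocel 60 min before testing; n = 8 per dose, mean ± SEM. Analysed by Kruskal–Wallis followed by Mann–Whitney U against vehicle.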

[8] = test system: Rattus norvegicus; experiment: Effect on gastrointestinal motility in fasted Sprague-Dawley rat assessed as distance of charcoal moved from stomach to cecum at 3 mg/kg, po (RVb= 42.1+/-1.8 %)
[9] = test system: Rattus norvegicus; experiment: Effect on gastrointestinal motility in fasted Sprague-Dawley rat assessed as distance of charcoal moved from stomach to cecum at 0.3 mg/kg, ip (RVb= 38.4+/-3.8 %); assay type: functional, Caecum; settings: route intraperitoneal
[10] = AUC in Beagle dog at 1 mg/kg, po by cassette dosing; assay type: ADME, organism-based, Canis lupus familiaris; set-up: dose 1 mg/kg, route oral; settings: plasma
[11] = Cmax in Beagle dog at 1 mg/kg, po by cassette dosing; assay type: ADME, organism-based, Canis lupus familiaris; set-up: dose 1 mg/kg, route oral; settings: in vivo
[12] = Half life in Beagle dog at 1 mg/kg, po by cassette dosing; assay type: ADME, organism-based, Canis lupus familiaris; set-up: dose 1 mg/kg, route oral; settings: in vivo

SMILES | IC50 [1] | other results
CCC(CC)Nc1nc(C)nc2c(-c3c(C)cc(N(C)C)nc3C)c(C)nn12 | 0.0256 µM | 
CCCCN(CCC)c1nc(C)nc2c(-c3c(C)cc(N(C)C)nc3C)c(C)nn12 | 0.0128 µM | 
COCC(COC)Nc1nc(C)nc2c(-c3ccc(Cl)cc3Cl)c(C)nn12 |  | logP [2]: 4.97; solubility [3]: < 0.001 mg/mL; solubility [4]: < 0.001 mg/mL; solubility [5]: 0.23 mg/mL (≈ 561 µM); Activity [6]: Active; Activity [7]: 72%
CN1[C@@H]2CC[C@H]1C[C@@H](OC(=O)C(CO)c1ccccc1)C2 (mixture of isomers) [ATROPINE] |  | Activity [8]: 27.5%
C[N+](C)(C)CCOC(N)=O.[Cl-] [CARBACHOL] |  | Activity [9]: 55.8%
COCCNc1nc(C)nc2c(-c3c(C)cc(N(C)C)nc3C)c(C)nn12 | > 10 µM | 
COCCN(CCOC)c1nc(C)nc2c(-c3c(C)cc(N(C)C)nc3C)c(C)nn12 | 0.133 µM | 
CCN(CC)c1nc(C)nc2c(-c3cnc(N(C)C)cc3C)c(C)nn12 | 0.0138 µM | 
CCCN(CCC)c1nc(C)nc2c(-c3ccc(OC)nc3C)c(C)nn12 | 0.0057 µM | 
CCN(CC)c1nc(C)nc2c(-c3ccc(OC)nc3C)c(C)nn12 | 0.012 µM | 
COCCN(CCOC)c1nc(C)nc2c(-c3ccc(OC)nc3C)c(C)nn12 | 0.0085 µM | AUC [10]: 1470 nM·h; Cmax [11]: 0.275 µM; half-life [12]: 10.3 h
CCCCN(CC)c1nc(C)nc2c(-c3ccc(OC)nc3C)c(C)nn12 | 0.0049 µM | 
CCN(CC)c1nc(C)nc2c(-c3cnc(OC)cc3C)c(C)nn12 | 0.0145 µM | 
COCCN(CCOC)c1nc(C)nc2c(-c3cnc(OC)cc3C)c(C)nn12 | 0.0238 µM | 
CCCCN(C)c1nc(C)nc2c(-c3ccc(OC)nc3C)c(C)nn12 | 0.0081 µM | 
CCCN(CCC)c1nc(C)nc2c(-c3c(C)cc(N(C)C)nc3C)c(C)nn12 | 0.0149 µM | 
CC[C@H](C)Nc1nc(C)nc2c(-c3ccc(OC)nc3C)c(C)nn12 | 0.007 µM | AUC [10]: 916 nM·h; Cmax [11]: 0.168 µM; half-life [12]: 7.9 h

Reference: ChEMBL document CHEMBL1138476 (J Med Chem, 2009)
